M1 PAM – positive allosteric modulators of human M1 muscarinic receptor. P11229. CHO-K1 hM1, Fluo-8 calcium fluorescence, ACh EC20; 0% = ACh EC20, 100% = maximal ACh. activation, % at 3 µM. actives 0.088% (n = 360,000). AID 588819; in the data active = activation above about 19%, passing the limit was not always enough
M1 antag – antagonists of human M1 muscarinic receptor | P11229 | CHO-K1 hM1, Fluo-8 calcium fluorescence, ACh EC80 antagonist | inhibition, % at 3 µM | actives 1.3% (n = 360,000);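 active = percent inhibition above its own plate's cutoff, namely the mean of that plate's compound wells plus 3 SD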;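 also: peak over basal fluorescence ratio during 140 s after agonist addition; 0% = ACh EC80 plus DMSO and 100% = DMSO alone without agonist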
CHRM5 antagonist – CHRM5 antagonism in calcium assay. CHO-hM5 cells, Fluo-8 calcium fluorescence, ACh EC80. AID 624040. actives 0.59% (n = 360,000). inhibition, % at 3 µM. P08912;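 active = inhibition above a per-plate cutoff, the mean of that plate's test compounds plus 3 SD, cut at about 27% in these data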;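 also: 0% = acetylcholine EC80 with DMSO and 100% = DMSO without agonist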
Target sequence (P08912 whole entry, looked up): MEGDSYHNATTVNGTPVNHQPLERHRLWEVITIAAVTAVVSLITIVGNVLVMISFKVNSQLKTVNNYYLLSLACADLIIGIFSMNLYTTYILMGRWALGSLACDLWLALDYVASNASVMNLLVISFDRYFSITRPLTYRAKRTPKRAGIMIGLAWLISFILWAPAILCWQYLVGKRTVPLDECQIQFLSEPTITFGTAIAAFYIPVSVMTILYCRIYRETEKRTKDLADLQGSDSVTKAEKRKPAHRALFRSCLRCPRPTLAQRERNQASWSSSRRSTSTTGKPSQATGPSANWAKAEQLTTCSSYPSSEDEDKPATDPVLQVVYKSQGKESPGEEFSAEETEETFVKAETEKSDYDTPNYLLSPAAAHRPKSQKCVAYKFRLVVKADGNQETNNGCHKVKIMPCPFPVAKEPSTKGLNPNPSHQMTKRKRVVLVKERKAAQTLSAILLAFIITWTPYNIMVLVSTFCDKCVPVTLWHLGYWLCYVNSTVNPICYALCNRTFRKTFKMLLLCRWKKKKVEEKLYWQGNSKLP
CHRM1 agonist – activates human CHRM1 receptor. actives 0.33% (n = 360,000). AID 588814. CHO-K1 hM1, Fluo-8 calcium fluorescence, agonist mode; 0% DMSO, 100% acetylcholine EC100. activation, % at 3 µM;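 active = activation above the run's mean compound activation plus 3 SD, cut at about 16% in these data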;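 also: peak over basal fluorescence ratio within a 140 s kinetic read after compound addition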
M5 ag – CHRM5 agonism in calcium assay; activation, % at 3 µM; CHO-K1 hM5 cells, Fluo-8 calcium fluorescence; 0% DMSO wells, 100% maximal acetylcholine response; AID 624037; actives 0.19% (n = 360,000);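 active = activation above the run's mean over test compounds plus 3 SD, cut at about 23% in these data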;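 also: signal is peak over basal fluorescence ratio across the kinetic read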
CHRM5 PAM – potentiates acetylcholine response at human M5 receptor; AID 624038; actives 0.3% (n = 360,000); CHO-K1 hM5, Fluo-8 calcium, ACh EC20 PAM; 0% = ACh EC20, 100% = ACh EC100; P08912; activation, % at 3 µM;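 active = activation above the run cutoff, the mean activation of all test compounds plus 3 SD, cut at about 18% in these data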
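System: CHO-K1 hM5 cells. Reagent: acetylcholine, EC20 level. Compound dosing: single dose, 3 µM nominal final test concentration. Timing: Post-acetylcholine fluorescence recording 140 s. Detection: Fluo-8 calcium fluorescence. Read-out: % activation, ACh-normalized. Benchmarks: ACh EC20 and EC100 wells. Repeats: singlicate, one well per test compound.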
Numbers without * were called inactive. Rows were chosen to be rich in hits. Some 2.2% of all compounds tested hit in one or more screens of this group.

SMILES	M1 PAM	M1 antag	CHRM5 antagonist	CHRM1 agonist	M5 ag	CHRM5 PAM
c1ccc2c(c1)[nH]c1ccncc12	1	-3	8	18*	6	6
CCOC(=O)c1ccc(NC(=O)c2cccc(S(=O)(=O)N3CCN(C(C)=O)CC3)c2)cc1	3	-9	6	-5	-2	-2
Cc1ccc(S(=O)(=O)CCC#N)cc1	3	-3	14	-3	1	0
Cc1n[nH]c(=O)n1-c1ccc(C(C)(C)C)cc1	-2	4	3	-5	-2	-7
c1ccc(-n2cc(CNCCc3cscn3)c(-c3ccc4c(c3)OCO4)n2)cc1	3	-11	12	-14	-6	-15
O=C1NN(c2ccccc2)C(=O)/C1=C\c1ccc(-c2cc([N+](=O)[O-])ccc2O)o1	0	2	-1	-2	1	-8
CCc1cc(C(=O)OCC(=O)N2CCC(c3ccccc3)=N2)sc1C	-22	48*	12	-6	-8	-14
Brc1ccc(-c2c[n+]3c(n2-c2ccccc2)SCC3)cc1	-26	73*	6	-9	-18	2
COc1ccc(Cl)cc1C(=O)CSc1nnnn1C1CCCCC1	-16	27*	6	-3	-7	-15
COc1cc2c(cc1OC)CN(C(=O)/C=C/c1cccc([N+](=O)[O-])c1)CC2	7	-12	1	-5	-2	1
Cc1ccc(NC2CCCN(C(=O)C3CCCCC3)C2)cc1C (stereo unspecified)	11	-15	-14	-1	3	21*
Nc1ccc2c3c(cccc13)C(=O)N(c1ccccc1)C2=O	-24	52*	23	121*	45*	-20
Cc1[nH]c2ccccc2c1C(C[N+](=O)[O-])c1cccc(O)c1 (stereo unspecified)	-13	37*	15	-1	-3	-24
Cc1c(Br)c([N+](=O)[O-])nn1CCCC(=O)Nc1c(C)n(C)n(-c2ccccc2)c1=O	-24	82*	2	-8	-20	-19
CC1=[N+](C)N(c2ccccc2)C(=O)C1N=C/C=C/c1ccccc1 (stereo unspecified)	-26	99*	25	-7	-19	-31
CCC[C@@H](CN1CCC[C@H]1CN1C(N)=NC[C@@H]1Cc1ccccc1)N1C[C@@H](Cc2ccccc2)N(CCc2ccc(Cl)c(Cl)c2)C1=N	-28	30	16	-11	-10	-35
COc1ccc(NC(=O)COc2coc(CN3CCN(c4ccccc4)CC3)cc2=O)cc1	15	-13	3	-2	2	2
CN(CC(=O)Nc1cccc(F)c1)C(=O)Cn1c(=O)cnc2ccccc21	6	3	-4	-2	-4	10
OC1(c2cccs2)CN(c2ccc(Cl)cc2)C2=[N+]1CCCC2 (stereo unspecified)	-18	27	29*	-7	-18	-32
Cc1cnc(C(=O)OCC(=O)NC(C)c2ccccc2)cn1 (stereo unspecified)	12	-12	11	-4	-1	4
Cc1cccc(NS(=O)(=O)c2ccc3c(c2)NC(=O)CO3)c1C	7	1	10	-1	-4	-1
COc1ccccc1N1CCN(Cc2nc(-c3ccc(F)cc3)oc2C)CC1	0	3	13	-9	-1	-8
Cn1nnnc1SCCNC(=O)C1CCC(=O)N(Cc2ccccc2F)C1 (stereo unspecified)	-13	26	-11	-5	-1	2
CCN(CC)CCNC(=O)c1ccc2c(c1)NC(=O)c1ccccc1S2	4	3	7	-12	-6	1
CCOC(=O)c1nc(C)nc(Sc2n[nH]c(-c3ccc(C(C)(C)C)cc3)n2)c1C	4	-10	20	-7	-4	-16
O=C(N/N=C/c1cccc2ccccc12)C(=O)N1CCCC1	7	-12	0	1	1	18*
Clc1cccc(C2CCN(Cc3nc(COc4ccccc4)no3)C2)c1 (stereo unspecified)	-5	9	10	-6	-4	-4

Compound activity: PubChem, The Scripps Research Institute Molecular Screening Center
